Converted amounts (≈) assume the structure as drawn.
What was measured:
Assay type in all cases: functional
Staphylococcus aureus [1] = assay: Antibacterial activity against Staphylococcus aureus 42 in absence of 1% bovine pulmonary surfactant by CLSI method; settings: Staphylococcus aureus, 42, Pulmonary surfactant
Method in brief: (§1)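 Broth MIC in Mueller-Hinton broth with 50 mg/liter CaCl2, run with or without 1% bovine pulmonary surfactant, following CLSI methods. Colonies came from frozen stocks streaked on sheep-blood tryptic soy agar (37°C, ~24 h). Incubation was at 37°C with rotation at 200 rpm. The ratio is MIC with surfactant divided by MIC without.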

Staphylococcus aureus [2] = assay: Ratio of MIC for Staphylococcus aureus 42 in presence of 1% bovine pulmonary surfactant to MIC for Staphylococcus aureus 42 in absence of 1% bovine pulmonary surfactant; method in brief: as §1
Staphylococcus aureus [3] = assay: Antibacterial activity against Staphylococcus aureus 42 in presence of 1% bovine pulmonary surfactant by CLSI method; settings: Staphylococcus aureus, 42, Pulmonary surfactant; method in brief: as §1

Row | SMILES | MIC (Staphylococcus aureus [1]) [µg/mL] | MIC (Staphylococcus aureus [3]) [µg/mL] | Ratio (Staphylococcus aureus [2])
1 | CC[C@H](C)[C@@H]1NC(=O)[C@H]([C@H](C)CC(=O)O)NC(=O)[C@@H](CO)NC(=O)CNC(=O)[C@H]([C@H](OC)C(=O)O)NC(=O)[C@@H](CCCCN)NC(=O)[C@H](CC(=O)O)NC(=O)[C@H](C)NC(=O)CN(C)C(=O)[C@@H](NC(=O)[C@@H](NC(=O)[C@@H](CCC(=O)O)NC(=O)[C@H](Cc2c[nH]c3ccccc23)NC(=O)CCCCCCCC(C)C)[C@H](O)C(N)=O)[C@H](C)OC1=O | 2 (≈ 1.22 µM) | 16 | 8
2 | CC[C@H](C)[C@@H]1NC(=O)[C@H]([C@H](C)CC(=O)O)NC(=O)[C@@H](CC(N)=O)NC(=O)CNC(=O)[C@H]([C@H](OC)C(=O)O)NC(=O)[C@@H](C)NC(=O)[C@H](CC(=O)O)NC(=O)[C@H](C)NC(=O)CN(C)C(=O)[C@@H](NC(=O)[C@@H](NC(=O)[C@@H](CCC(=O)O)NC(=O)[C@H](Cc2c[nH]c3ccccc23)NC(=O)CCCCCCCC(C)C)[C@H](O)C(N)=O)[C@H](C)OC1=O | 1 (≈ 0.619 µM) | 32 | 32
3 | CC[C@H](C)[C@@H]1NC(=O)[C@H]([C@H](C)CC(=O)O)NC(=O)[C@@H](CC(N)=O)NC(=O)CNC(=O)[C@H]([C@H](OC)C(=O)O)NC(=O)[C@@H](CC(N)=O)NC(=O)[C@H](CC(=O)O)NC(=O)[C@H](C)NC(=O)CN(C)C(=O)[C@@H](NC(=O)[C@@H](NC(=O)[C@@H](CCC(=O)O)NC(=O)[C@H](Cc2c[nH]c3ccccc23)NC(=O)CCCCCCCC(C)C)[C@H](O)C(N)=O)[C@H](C)OC1=O | 8 (≈ 4.82 µM) | 64 | 8
4 | CC[C@H](C)[C@@H]1NC(=O)[C@H]([C@H](C)CC(=O)O)NC(=O)[C@@H](CC(N)=O)NC(=O)CNC(=O)[C@H]([C@H](OC)C(=O)O)NC(=O)[C@@H](CCCCN)NC(=O)[C@H](CC(=O)O)NC(=O)[C@H](C)NC(=O)CN(C)C(=O)[C@@H](NC(=O)[C@H](CC(N)=O)NC(=O)[C@@H](CCC(=O)O)NC(=O)[C@H](Cc2c[nH]c3ccccc23)NC(=O)CCCCCCCC(C)C)[C@H](C)OC1=O | 2 (≈ 1.21 µM) | 16 | 8
5 | CC[C@H](C)[C@@H]1NC(=O)[C@H](CCC(=O)O)NC(=O)[C@@H](CO)NC(=O)CNC(=O)[C@H]([C@H](OC)C(=O)O)NC(=O)[C@@H](CCCCN)NC(=O)[C@H](CC(=O)O)NC(=O)[C@H](C)NC(=O)CN(C)C(=O)[C@@H](NC(=O)[C@@H](NC(=O)[C@@H](CCC(=O)O)NC(=O)[C@H](Cc2c[nH]c3ccccc23)NC(=O)CCCCCCCC(C)C)[C@H](O)C(N)=O)[C@H](C)OC1=O | 64 (≈ 39.2 µM) | 128 | 2
6 | CC[C@H](C)[C@@H]1NC(=O)[C@H](CCC(=O)O)NC(=O)[C@@H](CC(N)=O)NC(=O)CNC(=O)[C@H]([C@H](OC)C(=O)O)NC(=O)[C@@H](CO)NC(=O)[C@H](CC(=O)O)NC(=O)[C@H](C)NC(=O)CN(C)C(=O)[C@@H](NC(=O)[C@@H](NC(=O)[C@@H](CCC(=O)O)NC(=O)[C@H](Cc2c[nH]c3ccccc23)NC(=O)CCCCCCCC(C)C)[C@H](O)C(N)=O)[C@H](C)OC1=O | 8 (≈ 4.95 µM) | 8 | 1
7 | CC[C@H](C)[C@@H]1NC(=O)[C@H](CCC(=O)O)NC(=O)[C@@H](CC(N)=O)NC(=O)CNC(=O)[C@H]([C@H](OC)C(=O)O)NC(=O)[C@@H](CC(N)=O)NC(=O)[C@H](CC(=O)O)NC(=O)[C@H](C)NC(=O)CN(C)C(=O)[C@@H](NC(=O)[C@@H](NC(=O)[C@@H](CCC(=O)O)NC(=O)[C@H](Cc2c[nH]c3ccccc23)NC(=O)CCCCCCCC(C)C)[C@H](O)C(N)=O)[C@H](C)OC1=O | 16 (≈ 9.73 µM) | 16 | 1
8 | CC[C@H](C)[C@@H]1NC(=O)[C@H](CCC(=O)O)NC(=O)[C@@H](C)NC(=O)CNC(=O)[C@H]([C@H](OC)C(=O)O)NC(=O)[C@@H](CCCCN)NC(=O)[C@H](CC(=O)O)NC(=O)[C@H](C)NC(=O)CN(C)C(=O)[C@@H](NC(=O)[C@@H](NC(=O)[C@@H](CCC(=O)O)NC(=O)[C@H](Cc2c[nH]c3ccccc23)NC(=O)CCCCCCCC(C)C)[C@H](O)C(N)=O)[C@H](C)OC1=O | 8 (≈ 4.95 µM) | 16 | 2
9 | CC[C@H](C)[C@@H]1NC(=O)[C@H](CCC(=O)O)NC(=O)[C@@H](CC(N)=O)NC(=O)CNC(=O)[C@H]([C@H](OC)C(=O)O)NC(=O)[C@@H](C)NC(=O)[C@H](CC(=O)O)NC(=O)[C@H](C)NC(=O)CN(C)C(=O)[C@@H](NC(=O)[C@@H](NC(=O)[C@@H](CCC(=O)O)NC(=O)[C@H](Cc2c[nH]c3ccccc23)NC(=O)CCCCCCCC(C)C)[C@H](O)C(N)=O)[C@H](C)OC1=O | 4 (≈ 2.5 µM) | 8 | 2

Second part, led by results:

Row | MIC (Staphylococcus aureus [1]) [µg/mL] | MIC (Staphylococcus aureus [3]) [µg/mL] | SMILES | Ratio (Staphylococcus aureus [2])
10 | 1 (≈ 0.618 µM) | 16 | CC(C)CCCCCCCC(=O)N[C@@H](Cc1c[nH]c2ccccc12)C(=O)N[C@H](CC(N)=O)C(=O)N[C@@H](CC(=O)O)C(=O)N[C@@H]1C(=O)NCC(=O)N[C@@H](CCCN)C(=O)N[C@@H](CC(=O)O)C(=O)N[C@H](C)C(=O)N[C@@H](CC(=O)O)C(=O)NCC(=O)N[C@H](C)C(=O)N[C@@H]([C@H](C)CC(=O)O)C(=O)N[C@@H](CC(=O)c2ccccc2N)C(=O)O[C@H]1C | 16
11 | 0.5 (≈ 0.306 µM) | 64 | CC(C)CCCCCCCC(=O)N[C@@H](Cc1c[nH]c2ccccc12)C(=O)N[C@H](CC(N)=O)C(=O)N[C@@H](CC(=O)O)C(=O)N[C@@H]1C(=O)NCC(=O)N[C@@H](CCCN)C(=O)N[C@@H](CC(=O)O)C(=O)N[C@H](C)C(=O)N[C@@H](CC(=O)O)C(=O)NCC(=O)N[C@H](CO)C(=O)N[C@@H]([C@H](C)CC(=O)O)C(=O)N[C@@H](CC(=O)c2ccccc2N)C(=O)O[C@H]1C | 128
12 | 1 (≈ 0.613 µM) | 32 | CC(C)CCCCCCCC(=O)N[C@@H](Cc1c[nH]c2ccccc12)C(=O)N[C@H](CC(N)=O)C(=O)N[C@@H](CC(=O)O)C(=O)N[C@@H]1C(=O)NCC(=O)N[C@@H](CCCN)C(=O)N[C@@H](CC(=O)O)C(=O)N[C@H](C)C(=O)N[C@@H](CC(=O)O)C(=O)NCC(=O)N[C@H](CO)C(=O)N[C@@H]([C@H](C)CC(=O)O)C(=O)N[C@@H](Cc2c[nH]c3ccccc23)C(=O)O[C@H]1C | 32
13 | 2 (≈ 1.28 µM) | 8 | CC[C@H](C)[C@@H]1NC(=O)[C@H]([C@H](C)CC(=O)O)NC(=O)[C@@H](CO)NC(=O)CNC(=O)[C@H](CC(=O)O)NC(=O)[C@@H](C)NC(=O)[C@H](CC(=O)O)NC(=O)[C@H](CCCN)NC(=O)CNC(=O)[C@@H](NC(=O)[C@H](CC(=O)O)NC(=O)[C@@H](CC(N)=O)NC(=O)[C@H](Cc2c[nH]c3ccccc23)NC(=O)CCCCCCCC(C)C)[C@H](C)OC1=O | 4
14 | 4 (≈ 2.59 µM) | 8 | CC(C)CCCCCCCC(=O)N[C@@H](Cc1c[nH]c2ccccc12)C(=O)N[C@H](CC(N)=O)C(=O)N[C@@H](CC(=O)O)C(=O)N[C@@H]1C(=O)NCC(=O)N[C@@H](CCCN)C(=O)N[C@@H](CC(=O)O)C(=O)N[C@H](C)C(=O)N[C@@H](CC(=O)O)C(=O)NCC(=O)N[C@H](CO)C(=O)N[C@@H]([C@H](C)CC(=O)O)C(=O)N[C@@H](C(C)C)C(=O)O[C@H]1C | 2
15 | 8 (≈ 4.94 µM) | 16 | CC(C)CCCCCCCC(=O)N[C@@H](Cc1c[nH]c2ccccc12)C(=O)N[C@H](CC(N)=O)C(=O)N[C@@H](CC(=O)O)C(=O)N[C@@H]1C(=O)NCC(=O)N[C@@H](CCCN)C(=O)N[C@@H](CC(=O)O)C(=O)N[C@H](C)C(=O)N[C@@H](CC(=O)O)C(=O)NCC(=O)N[C@H](CO)C(=O)N[C@@H](CCC(=O)O)C(=O)N[C@@H](CC(=O)c2ccccc2N)C(=O)O[C@H]1C | 2
16 | 1 (≈ 0.602 µM) | 16 | CC(C)CCCCCCCC(=O)N[C@@H](Cc1c[nH]c2ccccc12)C(=O)N[C@H](CC(N)=O)C(=O)N[C@@H](CC(=O)O)C(=O)N[C@@H]1C(=O)NCC(=O)N[C@@H](CCCN)C(=O)N[C@@H](CC(=O)O)C(=O)N[C@H](C)C(=O)N[C@@H](CC(=O)O)C(=O)NCC(=O)N[C@H](CC(N)=O)C(=O)N[C@@H]([C@H](C)CC(=O)O)C(=O)N[C@@H](CC(=O)c2ccccc2N)C(=O)O[C@H]1C | 16
17 | 1 (≈ 0.582 µM) | 32 | CC(C)CCCCCCCC(=O)N[C@@H](Cc1c[nH]c2ccccc12)C(=O)N[C@H](CC(N)=O)C(=O)N[C@@H](CC(=O)O)C(=O)N[C@@H]1C(=O)NCC(=O)N[C@@H](CCCN)C(=O)N[C@@H](CC(=O)O)C(=O)N[C@H](CCCCN)C(=O)N[C@@H](CC(=O)O)C(=O)NCC(=O)N[C@H](CC(N)=O)C(=O)N[C@@H]([C@H](C)CC(=O)O)C(=O)N[C@@H](CC(=O)c2ccccc2N)C(=O)O[C@H]1C | 32
